Counter-ions that a name gives are not always drawn.
Test system: M. smegmatis 70S ribosome (spectinomycin site: helix-34 of 16S rRNA and RpsE protein)
Experiment: cell-free translation, luciferase read-out
Assay type: biochemical, Mycolicibacterium smegmatis
Conditions: purified 70S ribosomes, firefly luciferase mRNA
In short: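 Purified M. smegmatis 70S ribosomes were used in translation reactions programmed with firefly luciferase mRNA that was transcribed in vitro with T7 RNA polymerase. Inhibition was read as loss of luciferase activity. IC50 was taken as the drug concentration that inhibits luciferase activity by 50%.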

Structure (SMILES) | Ribosome translation inhibition IC50 [µg/mL]
CN[C@@H]1[C@H](O)[C@H](NC)[C@H]2O[C@@]3(O)C(=O)C[C@@H](C)O[C@H]3O[C@@H]2[C@H]1O [compound 1, Spectinomycin] | 0.36
CN[C@H]1[C@@H](O)[C@@H](NC)C[C@H]2O[C@@H]3O[C@H](C)C[C@@](O)(CNCc4ccc(F)cc4)[C@]3(O)O[C@H]12 [compound 7, 6-Deoxy-3’-dihydro-3’(R)-[(4-fluorobenzyl)aminomethyl]spectinomycin trihydrochloride] | 23.3
CN[C@@H]1[C@H](O)[C@H](NC)[C@H]2O[C@@]3(O)C(=O)C[C@@H](C)O[C@H]3O[C@@H]2[C@@H]1Cl [compound 8, 6-Epi-chloro-6-deoxyspectinomycin dihydrochloride] | 54.7
CN[C@H]1C[C@@H](NC)[C@H](O)[C@H]2O[C@@H]3O[C@H](C)CC(=O)[C@]3(O)O[C@@H]21 [compound 9, 2-Deoxyspectinomycin dihydrochloride] | > 60
CN[C@H]1C[C@@H](NC)[C@H](O)[C@H]2O[C@@H]3O[C@H](C)C[C@@H](NC(=O)Cc4ccccn4)[C@]3(O)O[C@@H]21 [compound 10, 2-Deoxy-3’-deoxy-3’-dihydro-3’(R)-[(pyridin-2-yl)acetylamino]spectinomycin dihydrochloride] | 10.2
